Measurements taken from article PMC4617824 (Cancer research, 2014).
One block for each molecule: values may come before it.

What was measured:
[1] = test system: phosphorylated levels of GST-Cables1 (endogenous Akt); type: cell-based; conditions: for block of IGF-1-induced enhancement of GST-Cables1 phosphorylation: 10 μM inhibitor 1 h, then 100 ng/ml IGF 15 min, serum-starved cells
[2] = test system: Akt phosphorylation at T473 (Akt pT473); assay: A549 xenograft tumors: Akt phosphorylation; type: in vivo, lung cancer A549 xenograft mouse model; conditions: compared with vehicle, Figure S1
[3] = test system: phosphorylation of Cables1 at T44 and T150; assay: A549 xenograft tumors: Cables1 phosphorylation; type: in vivo, lung cancer A549 xenograft mouse model; conditions: Figure S1
14-3-3ν = 14-3-3ν (UniProt Q04917); assay: TR-FRET titration; conditions: reference: unphosphorylated T44 peptide; sites T44
UniProt Q04917, sequence (Q04917 whole entry, looked up): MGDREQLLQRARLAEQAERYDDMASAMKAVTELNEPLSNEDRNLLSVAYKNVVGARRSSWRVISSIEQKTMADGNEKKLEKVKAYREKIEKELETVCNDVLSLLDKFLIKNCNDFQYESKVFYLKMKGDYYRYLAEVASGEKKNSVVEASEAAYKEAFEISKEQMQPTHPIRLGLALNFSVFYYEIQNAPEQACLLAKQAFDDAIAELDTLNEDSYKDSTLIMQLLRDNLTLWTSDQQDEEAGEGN

[4] = test system: Cables1 binding to 14-3-3 (GST-Cables1 / His-14-3-3γ); conditions: COS7 lysates expressing GST-Cables1 and His-14-3-3γ, 0.5 h, room temperature
In short: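 COS7 cells co-expressing His-14-3-3γ and GST-Cables1 were lysed. Lysates were incubated 0.5 h at room temperature with calf intestinal phosphatase, with phosphatase inhibitors (5 mM Na4P2O7, 5 mM NaF, 5 mM Na3VO4), or untreated. His-14-3-3γ complexes were captured on nickel-charged resin (2 h, 4°C), washed, and eluted by boiling in SDS sample buffer. GST-Cables1 was detected by Western blot.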

Molecule: O.O=C(O)C(F)(F)F.O=c1[nH]c2ccccc2n1C1CCN(Cc2ccc(-c3nc4cc5[nH]cnc5cc4nc3-c3ccccc3)cc2)CC1 [AKT1/2 inhibitor]
block of IGF-1-induced enhancement of GST-Cables1 phosphorylation [1]: totally blocked

Molecule: CC(C)n1nc(-c2ccc3oc(N)nc3c2)c2c(N)ncnc21 [INK128]
Akt pT473 level in tumors [2]: reduced
phosphorylation of Cables1 at T44 in tumors ([3]; pT44, compared with vehicle): decreased
phosphorylation of Cables1 at T150 in tumors ([3]; pT150, compared with vehicle): decreased

Molecule: O=c1cc(N2CCOCC2)oc2c(-c3ccccc3)cccc12 [LY294002]
block of IGF-1-induced enhancement of GST-Cables1 phosphorylation [1]: totally blocked

binding against the reference (14-3-3ν): stronger
Molecule: Cables1 (from UniProt Q8TDN4-2) pT44 peptide

Molecule: IGF-1: IGF-1, Sigma-Aldrich
phosphorylated levels of GST-Cables1 ([1]; 100 ng/ml IGF, 15 min, cells serum-starved 24 h, GST pull-down, Western blot): markedly enhanced

Cables1 binding to 14-3-3 after CIP treatment [4]: reduced
B1: CIP: calf intestinal phosphatase (protein, UniProt P19111 20-506, looked up)
Intestinal-type alkaline …: LVPVEEEDPAFWNRQAAQALDVAKKLQPIQTAAKNVILFLGDGMGVPTVTATRILKGQMNGKLGPETPLAMDQFPYVALSKTYNVDRQVPDSAGTATAYLCGVKGNYRTIGVSAAARYNQCKTTRGNEVTSVMNRAKKAGKSVGVVTTTRVQHASPAGAYAHTVNRNWYSDADLPADAQMNGCQDIAAQLVNNMDIDVILGGGRKYMFPVGTPDPEYPDDASVNGVRKRKQNLVQAWQAKHQGAQYVWNRTALLQAADDSSVTHLMGLFEPADMKYNVQQDHTKDPTLQEMTEVALRVVSRNPRGFYLFVEGGRIDHGHHDDKAYMALTEAGMFDNAIAKANELTSELDTLILVTADHSHVFSFGGYTLRGTSIFGLAPSKALDSKSYTSILYGNGPGYALGGGSRPDVNDSTSEDPSYQQQAAVPQASETHGGEDVAVFARGPQAHLVHGVEEETFVAHIMAFAGCVEPYTDCNLPAPTTATSIPD
